Assay [1] has as its target T1, D(2) dopamine receptor (Rattus norvegicus, UniProt P61169). Put plainly: Compound was tested in vitro for binding affinity against Dopamine receptor D2 using [3H]-spiperone as radioligand. In a few lines: (§1)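 Rat striatal membranes (male Sprague-Dawley, 150–250 g), washed three times in 50 mM Tris-HCl pH 7.7. 0.2–0.4 nM [3H]spiperone with 100 mM NaCl and 3 mM MgCl2, about 2 mg tissue, 15 min at 37 °C. Nonspecific binding defined with 1 μM haloperidol. Bound ligand collected by filtration onto PEI-treated glass fiber filters and counted by scintillation. Competition curves fitted iteratively.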

In assay [2] the target is Sigma non-opioid intracellular receptor 1 (Rattus norvegicus, UniProt Q9R0C9). Nature of the assay: In vitro for binding affinity against sigma receptor using [3H](+)-3-PPP as radioligand. In a few lines:
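Whole rat brain membranes (male Sprague-Dawley) in 50 mM Tris-HCl pH 8.0. Nonspecific binding defined with 1 μM haloperidol. Rapid filtration onto PEI-treated glass fiber filters, scintillation counting. IC50 from iterative curve fitting.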

Assay [3] has as its target T1, D(2) dopamine receptor. Put plainly: Binding affinity against Dopamine receptor D2 using [3H]spiperone as radioligand. In a few lines:
as §1

For assay [4], the species on record is Rattus norvegicus. Put plainly: Effective dose required for DOPA accumulation (presynaptic dopaminergic effect) in rat; I is inactive. Format: functional, organism-based. An outline of the steps: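 Male Sprague-Dawley rats (200–300 g); drug in saline given sc. DOPA measured by HPLC with electrochemical detection in each brain area. Dose-response curves used four to six dose levels per substance and area.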

Assay [5] deals with Rattus norvegicus. Nature of the assay: post-synaptic dopaminergic effect was assessed by the increase in locomotor activity at 30 min time interval by 200 umol/kg dosage administration. Type of assay: functional.
The target in assay [6] is D(2) dopamine receptor (Rattus norvegicus) (UniProt P61169). Put plainly: Tested in vivo for binding affinity against Dopamine receptor D2 using nonradiolabeled 5,6-di-n-Pr-ADTN. Also on record: concentration or dose not given beside the values. Type of assay: organism-based.
D(2) dopamine receptor (Rattus norvegicus), sequence (P61169 whole entry): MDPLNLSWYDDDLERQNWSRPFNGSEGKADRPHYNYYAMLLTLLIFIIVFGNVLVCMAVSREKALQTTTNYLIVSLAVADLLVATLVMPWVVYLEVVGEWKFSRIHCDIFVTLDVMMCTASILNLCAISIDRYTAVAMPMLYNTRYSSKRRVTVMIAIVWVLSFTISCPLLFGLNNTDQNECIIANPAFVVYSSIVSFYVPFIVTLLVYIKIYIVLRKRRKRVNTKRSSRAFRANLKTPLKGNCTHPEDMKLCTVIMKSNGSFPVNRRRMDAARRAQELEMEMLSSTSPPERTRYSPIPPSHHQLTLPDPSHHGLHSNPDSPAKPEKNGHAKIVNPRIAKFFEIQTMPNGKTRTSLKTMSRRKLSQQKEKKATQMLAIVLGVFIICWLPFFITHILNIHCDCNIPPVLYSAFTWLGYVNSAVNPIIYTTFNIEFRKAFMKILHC
Assay [7] concerns Rattus norvegicus. Put plainly: post-synaptic dopaminergic effect was assessed by the increase in locomotor activity at 30 min time interval by 213 umol/kg dosage administration. Format: functional.
The test system of assay [8] is Rattus norvegicus. Put plainly: post-synaptic dopaminergic effect was assessed by the increase in locomotor activity at 30 min time interval by 10.6 umol/kg dosage administration. Format: functional.
In assay [9] the test system is Rattus norvegicus. Nature of the assay: post-synaptic dopaminergic effect was assessed by the increase in locomotor activity at 30 min time interval by 13 umol/kg dosage administration. Format: functional.
Assay [10] relates to Rattus norvegicus. Put plainly: post-synaptic dopaminergic effect was assessed by the increase in locomotor activity at 30 min time interval by 7 umol/kg dosage administration. Type of assay: functional.
In assay [11] the test system is Rattus norvegicus. Put plainly: post-synaptic dopaminergic effect was assessed by the increase in locomotor activity at 30 min time interval by 3.3 umol/kg dosage administration. Format: functional. In a few lines:
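Test substance dissolved in saline immediately before use, occasionally with a few drops of glacial acetic acid and/or moderate heating; dosing solutions at neutral pH. Locomotor activity is the behavioral read-out of postsynaptic dopamine receptor stimulation.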

Assay [12] has as its system Rattus norvegicus. Nature of the assay: post-synaptic dopaminergic effect was assessed by the increase in locomotor activity at 30 min time interval by 265 umol/kg dosage administration. Type of assay: functional.
For assay [13], the system named is Rattus norvegicus. Nature of the assay: post-synaptic dopaminergic effect was assessed by the increase in locomotor activity at 30 min time interval by 133 umol/kg dosage administration. Format: functional.

Activity calls are given as the source filed them. The calls are words filed in the database; no cut-off is given here.

T1 sequence (P61169 whole entry): as above
Sigma non-opioid intracellular receptor 1, sequence (Q9R0C9 whole entry): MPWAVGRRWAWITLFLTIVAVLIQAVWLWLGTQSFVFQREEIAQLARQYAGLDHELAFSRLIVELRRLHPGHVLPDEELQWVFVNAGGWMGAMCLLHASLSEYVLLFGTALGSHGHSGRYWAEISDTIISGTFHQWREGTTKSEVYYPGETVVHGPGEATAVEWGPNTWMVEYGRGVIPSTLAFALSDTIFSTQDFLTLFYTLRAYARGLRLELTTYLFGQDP

`CCCCN1CCCC2c3cc(O)ccc3CCC21` (racemic; 33): the IC50 on D(2) dopamine receptor [1] worked out at 10400 nM; in assay [2], 35 nM.
For the molecule `Oc1cccc([C@@H]2CCCNC2)c1`, the IC50 on D(2) dopamine receptor [3] stood at 1750 nM; in assay [2], 15600 nM. For the same molecule, the ED50 entry in the assay filed under Rattus norvegicus [4] was “inactive”. This molecule also showed an Accumulated counts in the assay on Rattus norvegicus [5] of 4.
Turning to `CCCN1CCC[C@@H](c2cccc(O)c2)C1` [PRECLAMOL], the Control in assay [6] came out at 33%. In the assay on Rattus norvegicus [7], this molecule registered an Accumulated counts of 12.
Molecule `CCCN1CCCC2c3cc(O)ccc3CCC21` (stereo in doubt; form 1) came in with an Accumulated counts with Rattus norvegicus [8] of 28. The same molecule came in with an IC50 in [2] of 520 nM.
In assay [6], `CCCN1CCC[C@H](c2cccc(O)c2)C1` yielded a Control of 84%. The molecule also had an Accumulated counts in the assay with Rattus norvegicus [9] of 78.
In the case of `Oc1cccc([C@@H]2CCCN(CCc3ccccc3)C2)c1`, the IC50 at D(2) dopamine receptor [3] stood at 44 nM; in [2], 16 nM. Besides, in the assay on Rattus norvegicus [10], the Accumulated counts is reported as 71.
For the molecule `CC(C)N1CCC[C@@H](c2cccc(O)c2)C1`, the IC50 on D(2) dopamine receptor [3] was 355 nM; in assay [2], 208 nM. In the assay with Rattus norvegicus [11], this molecule had an Accumulated counts of 38.
In the case of `Oc1cccc([C@H]2CCCNC2)c1`, the concentration for half-maximal inhibition (IC50) on D(2) dopamine receptor [3] came out at 435 nM; in assay [2] it was 4570 nM. Besides, in the assay with Rattus norvegicus [12], the Accumulated counts was found to be 47.
With `CN1CCC[C@H](c2cccc(O)c2)C1`, the results for the IC50 (on D(2) dopamine receptor [3]; in assay [2]) were 4120 nM and 373 nM, respectively. The molecule also displayed an Accumulated counts in the assay on Rattus norvegicus [13] of 88.

Source of the values: ChEMBL document CHEMBL1123557, “N-substituted 1,2,3,4,4a,5,6,10b-octahydrobenzo[f]quinolines and 3-phenylpiperidines: effects on central dopamine and sigma receptors” (J Med Chem, 1987).
